Measurements taken from paper PMC4958041 (Journal of enzyme inhibition and medicinal chemistry, 2016).
Where two headings read alike, the source gives them in different places.

What was measured:
[1] = target: T1, human TMEM16A (Homo sapiens, UniProt Q5XXA6, DEL476-501); assay: TMEM16A functional assay; format: cell-based; conditions: for TMEM16A inhibition activity on initial testing: tested at 10 µM, fluorescence plate reader assay
T1 sequence (Q5XXA6 with tags, fused parts or gaps isoform Q5XXA6-5 DEL539-564): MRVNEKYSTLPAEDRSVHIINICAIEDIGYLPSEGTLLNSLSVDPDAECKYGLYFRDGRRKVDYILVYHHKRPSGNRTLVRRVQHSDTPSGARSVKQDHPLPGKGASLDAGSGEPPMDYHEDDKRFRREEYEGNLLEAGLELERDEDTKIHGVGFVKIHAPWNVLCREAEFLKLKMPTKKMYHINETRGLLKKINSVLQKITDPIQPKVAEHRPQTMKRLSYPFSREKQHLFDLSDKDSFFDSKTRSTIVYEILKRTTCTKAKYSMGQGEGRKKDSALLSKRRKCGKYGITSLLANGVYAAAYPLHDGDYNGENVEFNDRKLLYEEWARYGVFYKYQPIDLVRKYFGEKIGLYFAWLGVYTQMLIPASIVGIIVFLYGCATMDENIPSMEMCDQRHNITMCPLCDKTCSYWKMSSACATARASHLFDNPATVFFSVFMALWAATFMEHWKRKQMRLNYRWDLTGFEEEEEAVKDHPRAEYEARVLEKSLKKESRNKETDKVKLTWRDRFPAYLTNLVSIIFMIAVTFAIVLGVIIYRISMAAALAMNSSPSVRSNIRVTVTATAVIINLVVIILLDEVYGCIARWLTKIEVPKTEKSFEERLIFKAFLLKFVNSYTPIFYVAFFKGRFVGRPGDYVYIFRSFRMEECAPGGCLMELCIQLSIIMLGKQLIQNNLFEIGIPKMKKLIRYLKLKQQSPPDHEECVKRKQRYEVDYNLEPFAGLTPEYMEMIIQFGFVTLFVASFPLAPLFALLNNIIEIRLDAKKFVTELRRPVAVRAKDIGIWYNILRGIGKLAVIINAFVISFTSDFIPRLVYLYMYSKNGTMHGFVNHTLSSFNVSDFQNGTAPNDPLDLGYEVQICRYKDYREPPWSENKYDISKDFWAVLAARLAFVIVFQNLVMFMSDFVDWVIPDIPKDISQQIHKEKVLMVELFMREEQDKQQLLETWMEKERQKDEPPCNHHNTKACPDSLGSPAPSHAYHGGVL
Method in brief: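 FRT cells stably co-expressing human TMEM16A (abc isoform) and YFP-H148Q/I152L/F46L, assayed 24 h after plating. Wells washed twice with PBS; test compound added in DMSO for 10 min. Fluorescence read every 400 ms: 2 s baseline, 140 mM iodide added at 2 s, then 70 mM iodide containing 300 µM ATP at 6.4 s. Initial iodide influx rate fitted by non-linear regression. Screen at 10 µM; IC50 from concentration-inhibition data.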

[2] = target: T1, human TMEM16A; assay: Short-circuit current assay in FRT-TMEM16A cells; format: cell-based
Method in brief: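 FRT cells stably expressing human TMEM16A, grown on Snapwell inserts and mounted in Ussing chambers. Basolateral membrane permeabilized with amphotericin B (250 µg/ml, 30 min). Chloride gradient: HCO3-buffered basolateral solution; apical 120 mM NaCl replaced by Na gluconate. 37 °C, 95% O2/5% CO2, 10-min stabilization. Test compound added apically 5 min before activation by 100 µM ATP. IC50 from short-circuit current concentration-dependence.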

[3] = target: T1, human TMEM16A; conditions: read-out: IC50, short-circuit current assay of TMEM16A function; as reported previously; cited from earlier work

## Cc1c(O)nc(SCC(=O)Nc2nc(-c3ccccc3)cs2)nc1C(F)(F)F [Compound 9ao, 2-(4-Hydroxy-5-methyl-6-trifluoromethyl-pyrimidin-2-ylsulfanyl)-N-(4-phenyl-thiazol-2-yl)-acetamide]
[1]
  IC50: 6.2 µM
  TMEM16A inhibition activity on initial testing: measurable activity

## CCc1c(C)nc(SCC(=O)Nc2nc(-c3cccs3)cs2)nc1O [Compound 9bo, 2-(5-Ethyl-4-hydroxy-6-methyl-pyrimidin-2-ylsulfanyl)-N-(4-thiophen-2-yl-thiazol-2-yl)-acetamide]
[1]
  IC50: 3.5 µM
  TMEM16A inhibition activity on initial testing: measurable activity
[2]
  IC50: ~1 µM

## Cc1nc(SCC(=O)Nc2nc(-c3cccs3)cs2)nc(O)c1C [Compound 9bs, 2-(4-Hydroxy-5,6-dimethyl-pyrimidin-2-ylsulfanyl)-N-(4-thiophen-2-yl-thiazol-2-yl)-acetamide]
[1]
  IC50: 2.9 µM
  TMEM16A inhibition activity on initial testing: measurable activity
[2]
  IC50: ~3 µM

## CCc1c(C)nc(SCC(=O)Nc2nc(-c3ccc(OC)cc3)cs2)[nH]c1=O [Compound T16Ainh-A01]
[3]
  IC50: ~1 µM
